Measured values: ChEMBL document CHEMBL1121490, “10-Piperazinyl-4H-theino[3,2-b][1,5]- and -[3,4-b][1,5]benzodiazepines as potential neuroleptics” (J Med Chem, 1980)

Columns and labels:
Mus musculus [1] = assay: Hypothermia in mice after perorla administration; assay type: functional
Summary of the method: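 Groups of three CFW mice were dosed orally. Rectal temperature was taken 15 min, 2.5 h and 5 h after dosing. Mean changes from each group's mean initial temperature were summed as a "temperature index". ED_min is the minimum dose (mg/kg) giving an index at least 5 lower than the control group.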

[2] = (§1) Lethal dose in mice after perorla administration; assay type: toxicity, organism-based; conditions: mouse, in vivo, po
Summary of the method: (§2)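 CFW albino mice (19–21 g), groups of three, given oral doses up to 800 mg/kg as solution or suspension. Mortality and gross behavioural changes observed over 48 h; LD50 approximated from the outcome.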

Rattus norvegicus [3] = assay: Compound was evaluated for its ability to block conditioned avoidance response (CAR) in rats; Dose administered perorally is 40 mg/kg; no significant block 0-25%; assay type: functional; conditions: route oral
Rattus norvegicus [4] = assay: compound was evaluated for its ability to produce catalepsy activity in rats; Dose administered perorally is 50 mg/kg; assay type: functional; conditions: route oral
Summary of the method: (§3)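 Groups of eight Lilly Wistar rats (180–190 g) were dosed orally and checked at 0.5, 1, 1.5, 2, 3, 4 and 5 h. Front paws were placed on a 1.5-cm rod 7 cm above the table, and posture was timed up to 20 min. Release within 10 s counted as noncataleptic. Each rat was scored 0–5 by hold time. Maximum scores per animal were summed, giving a group maximum of 40.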

Rattus norvegicus [5] = assay: Compound was evaluated for its ability to block conditioned avoidance response (CAR) in rats; Dose administered perorally is 50 mg/kg; 31-50% block; assay type: functional; conditions: route oral
Rattus norvegicus [6] = assay: Compound was evaluated for its ability to block conditioned avoidance response (CAR) in rats; Dose administered perorally is 50 mg/kg; no significant block 0-25%; assay type: functional; conditions: route oral
Rattus norvegicus [7] = assay: compound was evaluated for its ability to produce catalepsy activity in rats; Dose administered perorally is 100 mg/kg; assay type: functional; conditions: route oral; summary of the method: as §3
Mus musculus [8] = assay: as §1; assay type: toxicity, organism-based; conditions: in vivo, po; summary of the method: as §2
Rattus norvegicus [9] = assay: Compound was evaluated for its ability to block conditioned avoidance response (CAR) in rats; Dose administered perorally is 25 mg/kg; 76-99% block; assay type: functional; conditions: route oral
Rattus norvegicus [10] = assay: compound was evaluated for its ability to produce catalepsy activity in rats; Dose administered perorally is 25 mg/kg; assay type: functional; conditions: route oral; summary of the method: as §3
Rattus norvegicus [11] = assay: Compound was evaluated for its ability to block conditioned avoidance response (CAR) in rats; Dose administered perorally is 5 mg/kg; no significant block 0-25%; assay type: functional; conditions: route oral
Rattus norvegicus [12] = assay: Compound was evaluated for its ability to block conditioned avoidance response (CAR) in rats; Dose administered perorally is 20 mg/kg; 26-30% block; assay type: functional; conditions: route oral
Rattus norvegicus [13] = assay: compound was evaluated for its ability to produce catalepsy activity in rats; Dose administered perorally is 20 mg/kg; assay type: functional; conditions: route oral; summary of the method: as §3
Rattus norvegicus [14] = assay: Compound was evaluated for its ability to block conditioned avoidance response (CAR) in rats; Dose administered perorally is 25 mg/kg; 31-50% block; assay type: functional; conditions: route oral
Rattus norvegicus [15] = assay: Compound was evaluated for its ability to block conditioned avoidance response (CAR) in rats; Dose administered perorally is 50 mg/kg; 26-30% block; assay type: functional; conditions: route oral
Rattus norvegicus [16] = assay: Compound was evaluated for its ability to produce catalepsy activity in rats; Dose administered perorally is 50 mg/kg; no significant effect (group score 0-3); assay type: functional; conditions: route oral; summary of the method: as §3
Rattus norvegicus [17] = assay: Compound was evaluated for its ability to block conditioned avoidance response (CAR) in rats; Dose administered perorally is 25 mg/kg;n o significant block 0-25%; assay type: functional; conditions: route oral
Rattus norvegicus [18] = assay: Compound was evaluated for its ability to block conditioned avoidance response (CAR) in rats; Dose administered perorally is 20 mg/kg; 51-75% block; assay type: functional; conditions: route oral
Summary of the method: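 Lilly Wistar rats (120–130 g) trained in a shuttle box to cross on a 5-s buzzer; failure to respond within 1 s of its end gave a mild shock. Only high responders used. Groups of five dosed orally 1 h 50 min before test; 10-min habituation, then 20-min session. Blockade = shocks received as % of stimuli presented.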

Rattus norvegicus [19] = assay: Compound was evaluated for its ability to block conditioned avoidance response (CAR) in rats; Dose administered perorally is 25 mg/kg; 51-75% block; assay type: functional; conditions: route oral
Rattus norvegicus [20] = assay: Compound was evaluated for its ability to block conditioned avoidance response (CAR) in rats; Dose administered perorally is 12.5 mg/kg; 51-75% block; assay type: functional; conditions: route oral
Rattus norvegicus [21] = species on record: Rattus norvegicus; assay: compound was evaluated for its ability to produce catalepsy activity in rats; assay type: functional; summary of the method: as §3
Rattus norvegicus [22] = assay: Compound was evaluated for its ability to block conditioned avoidance response (CAR) in rats; Dose administered perorally is 40 mg/kg; 51-75% block; assay type: functional; conditions: route oral
Rattus norvegicus [23] = assay: Compound was evaluated for its ability to block conditioned avoidance response (CAR) in rats; Dose administered perorally is 50 mg/kg; 76-99% block; assay type: functional; conditions: route oral
Rattus norvegicus [24] = assay: Compound was evaluated for its ability to block conditioned avoidance response (CAR) in rats; Dose administered perorally is 10 mg/kg; no significant block 0-25%; assay type: functional; conditions: route oral
Rattus norvegicus [25] = assay: Compound was evaluated for its ability to block conditioned avoidance response (CAR) in rats; Dose administered perorally is 10; 51-75% block; assay type: functional
Rattus norvegicus [26] = assay: Compound was evaluated for its ability to block conditioned avoidance response (CAR) in rats; Dose administered perorally is 10 mg/kg; 51-75% block; assay type: functional; conditions: route oral
Rattus norvegicus [27] = species on record: Rattus norvegicus; assay: compound was evaluated for its ability to produce catalepsy activity in rats.; assay type: functional
Summary of the method: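 Groups of eight Lilly Wistar rats (180–190 g) dosed orally, front paws placed on 1.5-cm rod 7 cm above table at 0.5, 1, 1.5, 2, 3, 4, 5 h. Time held recorded up to 20 min, scored 0–5 (<10 s = 0 up to >20 min = 5). Maximum score per animal summed; group maximum 40.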

Rattus norvegicus [28] = assay: Compound was evaluated for its ability to block conditioned avoidance response (CAR) in rats; Dose administered perorally is 1.25 mg/kg; 51-75% block; assay type: functional; conditions: route oral
Rattus norvegicus [29] = assay: Compound was evaluated for its ability to block conditioned avoidance response (CAR) in rats; Dose administered perorally is 50 mg/kg; 51-75% block; assay type: functional; conditions: route oral
Rattus norvegicus [30] = assay: Compound was evaluated for its ability to block conditioned avoidance response (CAR) in rats; Dose administered perorally is 2.5 mg/kg; 31-50% block; assay type: functional; conditions: route oral
Rattus norvegicus [31] = assay: compound was evaluated for its ability to produce catalepsy activity in rats; Dose administered perorally is 2.5 mg/kg; assay type: functional; conditions: route oral; summary of the method: as §3

Row | Structure (SMILES) | EDmin (Mus musculus [1]) [mg/kg] | LD50 [2] [mg/kg] | further results
1 | OCCCN1CCN(C2=Nc3cc(F)ccc3Nc3ccsc32)CC1 | 200 | > 400 | Activity (Rattus norvegicus [3]): 0; Activity (Rattus norvegicus [4]): 0
2 | Fc1ccc2c(c1)N=C(N1CCNCC1)c1sccc1N2 | 50 | 400 | Activity (Rattus norvegicus [5]): 2; Activity (Rattus norvegicus [4]): 1
3 | Cc1scc2c1Nc1ccccc1N=C2N1CCN(C)CC1 | >100 | 200 | Activity (Rattus norvegicus [6]): 0; Activity (Rattus norvegicus [7]): 0
4 | c1ccc2c(c1)N=C(N1CCNCC1)c1cscc1N2 | 50 | > 400 | Activity (Rattus norvegicus [6]): 0; Activity (Rattus norvegicus [4]): 1
5 | CN1CCN(C2=Nc3ccccc3Nc3cscc32)CC1 | 25 | 150 | LD50 (Mus musculus [8]): 150 mg/kg; Activity (Rattus norvegicus [9]): 4; Activity (Rattus norvegicus [10]): 1
6 | CN1CCN(C2=NC3=CSCC3=Nc3ccccc32)CC1 | 50 | 50 | Activity (Rattus norvegicus [11]): 0
7 | CN1CCN(C2=Nc3cc(F)ccc3Nc3cscc32)CC1 | 6.25 | 100 | Activity (Rattus norvegicus [12]): 1; Activity (Rattus norvegicus [13]): 1
8 | CSc1ccc2c(c1)N=C(N1CCN(C)CC1)c1cscc1N2 | 25 | 400 | Activity (Rattus norvegicus [14]): 2
9 | c1ccc2c(c1)N=C(N1CCNCC1)c1sccc1N2 | 50 | 400 | Activity (Rattus norvegicus [15]): 1; Activity (Rattus norvegicus [16]): 0
10 | Cc1scc2c1C(N1CCN(C)CC1)=Nc1ccccc1N2 | 50 | > 400 | Activity (Rattus norvegicus [17]): 0
11 | Fc1ccc2c(c1)N=C(N1CCNCC1)c1cscc1N2 | 100 | 600 | Activity (Rattus norvegicus [6]): 0; Activity (Rattus norvegicus [4]): 0
12 | CN1CCN(C2=Nc3ccccc3N(C)c3cscc32)CC1 | 25 | 150 | Activity (Rattus norvegicus [5]): 2; Activity (Rattus norvegicus [4]): 0
13 | Fc1ccc2c(c1)N=C(N1CCN(Cc3ccccc3)CC1)c1sccc1N2 | 100 | > 400 | Activity (Rattus norvegicus [6]): 0
14 | CN1CCN(C2=Nc3cc(F)ccc3Nc3ccsc32)CC1 | 12.5 | > 25 | Activity (Rattus norvegicus [18]): 3; Activity (Rattus norvegicus [13]): 2
15 | O=CN1CCN(C2=Nc3ccccc3N(C=O)c3cscc32)CC1 | 200 | 400 | Activity (Rattus norvegicus [6]): 0
16 | Clc1cc2c(cc1Cl)Nc1cscc1C(N1CCNCC1)=N2 | 200 | > 800 | Activity (Rattus norvegicus [6]): 0; Activity (Rattus norvegicus [4]): 0
17 | Clc1ccc2c(c1)N=C(N1CCNCC1)c1cscc1N2 | 25 | > 400 | Activity (Rattus norvegicus [6]): 0; Activity (Rattus norvegicus [4]): 0
18 | CCOC(=O)N1CCN(C2=Nc3cc(F)ccc3Nc3ccsc32)CC1 | >800 | > 800 | Activity (Rattus norvegicus [15]): 1
19 | COc1ccc2c(c1)N=C(N1CCN(C)CC1)c1cscc1N2 | 50 | 200 | Activity (Rattus norvegicus [15]): 1; Activity (Rattus norvegicus [4]): 1

Row | Structure (SMILES) | EDmin (Mus musculus [1]) [mg/kg] | LD50 [2] [mg/kg] | further results
20 | CN1CCN(C2=Nc3ccc(C(F)(F)F)cc3Nc3cscc32)CC1 | 100 | 600 | Activity (Rattus norvegicus [6]): 0; Activity (Rattus norvegicus [4]): 0
21 | CN1CCN(C2=Nc3ccccc3Nc3ccsc32)CC1 | 25 | 100 | Activity (Rattus norvegicus [19]): 3; Activity (Rattus norvegicus [10]): 2
22 | CN1CCN(C2=Nc3cc(Cl)ccc3Nc3ccsc32)CC1 | 6.25 | 50 | Activity (Rattus norvegicus [20]): 3; Activity (Rattus norvegicus [21]): 2
23 | CN1CCN(C2=Nc3cc(C(F)(F)F)ccc3Nc3cscc32)CC1 | 50 | > 200 | Activity (Rattus norvegicus [22]): 3
24 | OCCN1CCN(C2=Nc3cc(F)ccc3Nc3ccsc32)CC1 | 25 | > 400 | Activity (Rattus norvegicus [5]): 2; Activity (Rattus norvegicus [4]): 0
25 | c1ccc(CN2CCN(C3=Nc4ccccc4Nc4ccsc43)CC2)cc1 | 200 | > 400 | Activity (Rattus norvegicus [6]): 0
26 | CN1CCN(C2=Nc3cc(Cl)c(Cl)cc3Nc3cscc32)CC1 | 25 | 400 | Activity (Rattus norvegicus [23]): 4; Activity (Rattus norvegicus [21]): 1
27 | OCCCN1CCN(C2=Nc3ccccc3Nc3cscc32)CC1 | >400 | > 400 | Activity (Rattus norvegicus [15]): 1
28 | Cc1cc2c(s1)C(N1CCN(C)CC1)=Nc1cc(F)ccc1N2 | 12.5 | 150 | Activity (Rattus norvegicus [24]): 0
29 | c1ccc(CN2CCN(C3=Nc4ccccc4Nc4cscc43)CC2)cc1 | 800 | 800 | Activity (Rattus norvegicus [6]): 0
30 | CN1CCN(c2cccc3c2N=C2SC=CC2N=C3)CC1 (configuration not stated) | >50 | > 50 | 
31 | CN1CCN(C2=Nc3cc(Cl)ccc3Nc3cscc32)CC1 | 3 | 75 | Activity (Rattus norvegicus [25]): 3; Activity (Rattus norvegicus [21]): 1
32 | CN(C)CCCN1c2ccccc2Sc2ccc(Cl)cc21 [CHLORPROMAZINE] | 6.25 |  | Activity (Rattus norvegicus [26]): 3; Activity (Rattus norvegicus [21]): 1
33 | CN1CCN(C2=Nc3cc(Cl)ccc3Nc3ccccc32)CC1 [CLOZAPINE] | 50 |  | Activity (Rattus norvegicus [18]): 3; Activity (Rattus norvegicus [27]): 2
34 | OCCN1CCN(CC/C=C2\c3ccccc3Sc3ccc(C(F)(F)F)cc32)CC1 [E-FLUPENTIXOL] | >400 | > 400 | Activity (Rattus norvegicus [15]): 1; Activity (Rattus norvegicus [4]): 0
35 | O=C(CCCN1CCC(O)(c2ccc(Cl)cc2)CC1)c1ccc(F)cc1 [HALOPERIDOL] | 3 | > 100 | Activity (Rattus norvegicus [28]): 3; Activity (Rattus norvegicus [21]): 3
36 | CSc1ccc2c(c1)N(CCC1CCCCN1C)c1ccccc1S2 (configuration not stated) [THIORIDAZINE] | 25 |  | Activity (Rattus norvegicus [29]): 3; Activity (Rattus norvegicus [10]): 1
37 | OCCN1CCN(CC/C=C2/c3ccccc3Sc3ccc(C(F)(F)F)cc32)CC1 [Z-FLUPENTIXOL] | 3 |  | Activity (Rattus norvegicus [30]): 2; Activity (Rattus norvegicus [31]): 4
